Experimental data from ChEMBL document CHEMBL5053511, “Discovery of a Novel BCL-XL PROTAC Degrader with Enhanced BCL-2 Inhibition” (J Med Chem, 2021).
Activity calls are given as the source filed them. No cut-off for these calls is given here.

Legend:
[1] = system: RS4-11; assay: Cytotoxicity against human RS4-11 cells assessed as reduction in cell viability measured after 48 hrs by MTS assay; assay type: functional, cell-based; conditions: RS4-11, 48 h
[2] = system: MOLT-4; assay: Cytotoxicity against human MOLT-4 cells assessed as reduction in cell viability measured after 48 hrs by MTS assay; assay type: functional, cell-based; conditions: MOLT-4, 48 h
[3] = molecular target: T1, von Hippel-Lindau disease tumor suppressor/Bcl-2-like protein 1 (Homo sapiens, UniProt Q07817+P40337); assay: Protac activity at VHL/BCL-XL in human MOLT-4 assessed as decrease in BCL-XL protein level at up to […] measured after 16 hrs by Western blot analysis
Outline: (§1)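 MOLT-4 or RS4;11 cells were treated at a range of concentrations for 16 h. BCL-XL was immunoblotted with β-actin loading control, and band densitometry was normalised to β-actin. Mean ± SD of three independent experiments in triplicate.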
Target sequence in this assay (P40337 whole entry, looked up): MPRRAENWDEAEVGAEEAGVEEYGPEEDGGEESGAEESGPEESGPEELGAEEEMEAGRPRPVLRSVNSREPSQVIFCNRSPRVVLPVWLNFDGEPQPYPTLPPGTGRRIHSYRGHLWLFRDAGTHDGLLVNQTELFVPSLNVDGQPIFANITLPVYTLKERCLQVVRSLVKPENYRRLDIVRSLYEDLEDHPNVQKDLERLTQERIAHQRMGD
Target sequence in this assay (Q07817 whole entry, looked up): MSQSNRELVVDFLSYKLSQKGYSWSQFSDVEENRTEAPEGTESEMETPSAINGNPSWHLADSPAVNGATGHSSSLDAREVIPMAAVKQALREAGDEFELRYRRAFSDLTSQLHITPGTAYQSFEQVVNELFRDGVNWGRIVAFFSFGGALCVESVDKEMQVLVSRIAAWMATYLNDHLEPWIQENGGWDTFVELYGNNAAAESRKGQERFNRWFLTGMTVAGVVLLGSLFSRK

[4] = molecular target: T1, von Hippel-Lindau disease tumor suppressor/Bcl-2-like protein 1; assay: Protac activity at VHL/BCL-XL in human RS4-11 assessed as decrease in BCL-XL protein level at up to […] measured after 16 hrs by Western blot analysis; outline: as §1
Target sequence in this assay (P40337 whole entry, looked up): as the sequence (P40337 whole entry, looked up) above
Target sequence in this assay (Q07817 whole entry, looked up): as the sequence (Q07817 whole entry, looked up) above

[5] = molecular target: T1, von Hippel-Lindau disease tumor suppressor/Bcl-2-like protein 1; assay: Binding affinity to Halo-tagged VHL/HiBiT-tagged BCL-XL (unknown origin) expressed in HEK293T cells assessed as ternary complex formation at up to 100000 nM measured after 6 hrs by NanoBRET assay; assay type: cell-based
Outline: (§2)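 NanoBRET in live HEK 293T cells. Cells were transfected with HaloTag-VHL (1 µg), HiBit-BCL-XL or HiBit-BCL-2 (10 ng) and LgBit (10 ng). After 24 h they were seeded at 2×10^4 per well in Opti-MEM with 4% FBS, with or without HaloTag 618 ligand, and held overnight. Serial compound doses were given for 6 h at 37 °C, then Nano-Glo substrate was added and mBRET ratios read. Mean ± s.e.m. of two experiments in triplicate.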
Target sequence in this assay (P40337 whole entry, looked up): as the sequence (P40337 whole entry, looked up) above
Target sequence in this assay (Q07817 whole entry, looked up): as the sequence (Q07817 whole entry, looked up) above

[6] = molecular target: T2, von Hippel-Lindau disease tumor suppressor/Apoptosis regulator Bcl-2 (Homo sapiens) (UniProt P10415+P40337); assay: Binding affinity to Halo-tagged VHL/HiBiT-tagged BCL-2 (unknown origin) expressed in HEK293T cells assessed as ternary complex formation at up to 100000 nM measured after 6 hrs by NanoBRET assay; assay type: cell-based; outline: as §2
[7] = molecular target: T1, von Hippel-Lindau disease tumor suppressor/Bcl-2-like protein 1; assay: Binding affinity to VHL/ BCL-XL in human RS4-11 cells assessed as ternary complex formation at up to 300 nM measured after 12 hrs by immunoprecipitation assay; assay type: cell-based
Target sequence in this assay (P40337 whole entry, looked up): as the sequence (P40337 whole entry, looked up) above
Target sequence in this assay (Q07817 whole entry, looked up): as the sequence (Q07817 whole entry, looked up) above

[8] = molecular target: T1, von Hippel-Lindau disease tumor suppressor/Bcl-2-like protein 1; assay: Binding affinity to VHL/ BCL-XL in human RS4-11 cells assessed as ternary complex formation at up to 300 nM measured after 12 hrs in presence of VHL-032 by immunoprecipitation assay; assay type: cell-based
Target sequence in this assay (P40337 whole entry, looked up): as the sequence (P40337 whole entry, looked up) above
Target sequence in this assay (Q07817 whole entry, looked up): as the sequence (Q07817 whole entry, looked up) above

[9] = molecular target: T2, von Hippel-Lindau disease tumor suppressor/Apoptosis regulator Bcl-2 (Homo sapiens); assay: Binding affinity to VHL/BCL-2 in human RS4-11 cells assessed as ternary complex formation at up to 300 nM measured after 12 hrs in presence of VHL-032 by immunoprecipitation assay; assay type: cell-based
[10] = system: Platelet; assay: Cytotoxicity against platelets in human PRP assessed as reduction in cell viability measured after 48 hrs by MTS assay; assay type: cell-based
Outline: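 Washed human platelets from PRP were kept in HEPES Tyrode's buffer with 1 µM PGE1 and 0.2 units/mL apyrase at 2×10^8/mL.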

[11] = molecular target: T2, von Hippel-Lindau disease tumor suppressor/Apoptosis regulator Bcl-2 (Homo sapiens); assay: Binding affinity to VHL/BCL-2 in human RS4-11 cells assessed as ternary complex formation at up to 300 nM measured after 12 hrs by immunoprecipitation assay; assay type: cell-based
[12] = molecular target: T1, von Hippel-Lindau disease tumor suppressor/Bcl-2-like protein 1; assay: Protac activity at VHL/BCL-XL in human RS4-11 cells assessed as decrease in BCL-XL protein level by densitometric analysis; assay type: cell-based; outline: as §1
Target sequence in this assay (Q07817 whole entry): as the sequence (Q07817 whole entry, looked up) above
Target sequence in this assay (P40337 whole entry): as the sequence (P40337 whole entry, looked up) above

[13] = molecular target: T1, von Hippel-Lindau disease tumor suppressor/Bcl-2-like protein 1; assay: Protac activity at VHL/BCL-XL in human MOLT-4 cells assessed as decrease in BCL-XL protein level by densitometric analysis; assay type: cell-based; outline: as §1
Target sequence in this assay (Q07817 whole entry): as the sequence (Q07817 whole entry, looked up) above
Target sequence in this assay (P40337 whole entry): as the sequence (P40337 whole entry, looked up) above

[14] = molecular target: T1, von Hippel-Lindau disease tumor suppressor/Bcl-2-like protein 1; assay: Protac activity at VHL/BCL-XL in human MOLT-4 cells assessed as induction of BCL-XL degradation measured after 16 hrs by Western blot analysis; assay type: cell-based; outline: as §1
Target sequence in this assay (Q07817 whole entry): as the sequence (Q07817 whole entry, looked up) above
Target sequence in this assay (P40337 whole entry): as the sequence (P40337 whole entry, looked up) above

[15] = system: RS4-11; assay: Cytotoxicity against human RS4-11 cells assessed as reduction in cell viability measured after 48 hrs in presence of VHL-032 by MTS assay; assay type: functional, cell-based; conditions: RS4-11, 48 h
Outline: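 RS4;11 cells were pretreated with 10 µM VHL-032, then exposed to compound for 48 h. Viability was read by MTS; three independent experiments in triplicate.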

[16] = molecular target: Bcl-2-like protein 1 (Homo sapiens, UniProt Q07817); assay: Displacement of biotin-tagged LWAAQRYGRELRRMSDEFEGSFKGL from human BCL-XL expressed in Escherichia coli measured after 2 hrs by AlphaScreen assay
Outline: (§3)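 AlphaScreen displacement, run with or without VCB. Anti-His acceptor beads were added for 1 h at room temperature, then streptavidin donor beads for 30 min in the dark. Ki was fitted by one-site competitive model from peptide concentration and measured Kd values; reported as mean ± SD of at least two experiments in triplicate.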

[17] = molecular target: Apoptosis regulator Bcl-2 (Homo sapiens, UniProt P10415); assay: Displacement of biotin-tagged MRPEPATIAQELRRIGDEFNA from C-terminal His-tagged human BCL-2 (1` to 211 residues) expressed in Escherichia coli measured after 2 hrs by AlphaScreen assay; outline: as §3
[18] = Binding affinity to human BCL-XL expressed in Escherichia coli/recombinant human VHL (54 to end residues) fused to human N-terminal GST-tagged elongin-C/elongin -B/N-terminal His-tagged CUL2/Rbx1 expressed in baculovirus infected Sf21 insect cells measured after 2 hrs by AlphaScreen assay
Outline: (§4)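 AlphaScreen displacement, run with or without VCB. Biotin-Bim (80 nM, for BCL-2) or biotin-Bad (16 nM, for BCL-XL) was combined with serially diluted compound and 6×His protein in 25 mM HEPES pH 7.5, 100 mM NaCl, 0.1% BSA, 0.005% Tween 20. Anti-His acceptor beads were added for 1 h at room temperature, then streptavidin donor beads for 30 min in the dark. Ki was fitted by one-site competitive model from peptide concentration and measured Kd values; reported as mean ± SD of at least two experiments in triplicate.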

[19] = Binding affinity to C-terminal His-tagged human BCL-2 (1 to 211 residues) expressed in Escherichia coli/recombinant human VHL (54 to end residues) fused to human N-terminal GST-tagged elongin-C/elongin -B/N-terminal His-tagged CUL2/Rbx1 expressed in baculovirus infected Sf21 insect cells measured after 2 hrs by AlphaScreen assay; outline: as §4
[20] = Binding affinity to human BCL-XL expressed in Escherichia coli/recombinant human VHL (54 to end residues) fused to human N-terminal GST-tagged elongin-C/elongin -B/N-terminal His-tagged CUL2/Rbx1 expressed in baculovirus infected Sf21 insect cells assessed as ternary complex formation at up to 100000 nM measured after 30 mins by AlphaLISA assay
Outline: (§5)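 Cell-free ternary complex AlphaLISA: 6×His-tagged BCL-XL, BCL-2 or MCL-1 (20 nM) mixed with serially diluted compound (4× dilution) and GST-VCB (20 nM) in 25 mM HEPES pH 7.5, 100 mM NaCl, 0.1% BSA, 0.005% Tween 20. After 30 min at room temperature, glutathione donor beads were added for 15 min, then anti-His acceptor beads for 45 min in the dark. Luminescence was plotted against log compound concentration.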

[21] = Binding affinity to C-terminal His-tagged human BCL-2 (1 to 211 residues) expressed in Escherichia coli/recombinant human VHL (54 to end residues) fused to human N-terminal GST-tagged elongin-C/elongin -B/N-terminal His-tagged CUL2/Rbx1 expressed in baculovirus infected Sf21 insect cells assessed as ternary complex formation at up to 100000 nM measured after 30 mins by AlphaLISA assay; outline: as §5

T2 sequence (P10415 whole entry, looked up): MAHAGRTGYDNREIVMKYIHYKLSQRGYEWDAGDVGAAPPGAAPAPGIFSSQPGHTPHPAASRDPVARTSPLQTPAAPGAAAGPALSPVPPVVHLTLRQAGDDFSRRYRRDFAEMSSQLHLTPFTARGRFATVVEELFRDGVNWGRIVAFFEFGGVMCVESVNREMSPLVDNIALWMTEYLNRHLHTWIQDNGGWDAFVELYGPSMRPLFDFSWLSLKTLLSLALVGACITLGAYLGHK
T2 sequence (P40337 whole entry, looked up): as the sequence (P40337 whole entry, looked up) above
Sequence of Apoptosis regulator Bcl-2 (P10415 whole entry, the tested form may be a part): as the sequence (P10415 whole entry, looked up) above
Sequence of Bcl-2-like protein 1 (Q07817 whole entry): as the sequence (Q07817 whole entry, looked up) above

Structure (SMILES): Cc1ncsc1-c1ccc([C@H](C)NC(=O)[C@@H]2C[C@H](O)CN2C(=O)[C@@H](NC(=O)CCCCCCCCC(=O)NC[C@]2(C)CCC(c3ccc(Cl)cc3)=C(CN3CCN(c4ccc(C(=O)NS(=O)(=O)c5ccc(N[C@H](CCN6CCOCC6)CSc6ccccc6)c(S(=O)(=O)C(F)(F)F)c5)cc4)CC3)C2)C(C)(C)C)cc1
- IC50 [1]: 328 nM
- IC50 [2]: 821 nM
- Activity [3]: inactive
- Activity [4]: inactive
- Activity [5]: inactive
- Activity [6]: inactive
- Activity [7]: Active
- Activity [8]: inactive
- Activity [9]: inactive

Structure (SMILES): CC1(C)CCC(c2ccc(Cl)cc2)=C(CN2CCN(c3ccc(C(=O)NS(=O)(=O)c4ccc(N[C@H](CCN5CCOCC5)CSc5ccccc5)c(S(=O)(=O)C(F)(F)F)c4)cc3)CC2)C1 [NAVITOCLAX]
- IC50 [10]: 325 nM
- Activity [7]: Active
- Activity [11]: Active
- Activity [8]: inactive

Structure (SMILES): Cc1ncsc1-c1ccc([C@H](C)NC(=O)[C@@H]2C[C@@H](O)CN2C(=O)[C@@H](NC(=O)CCCCCCCCCCCC(=O)NCC2(C)CCC(c3ccc(Cl)cc3)=C(CN3CCN(c4ccc(C(=O)NS(=O)(=O)c5ccc(N[C@H](CCN6CCOCC6)CSc6ccccc6)c(S(=O)(=O)C(F)(F)F)c5)cc4)CC3)C2)C(C)(C)C)cc1 (some centres undefined)
- IC50 [1]: 410 nM
- IC50 [2]: 334 nM

Structure (SMILES): Cc1ncsc1-c1ccc([C@H](C)NC(=O)[C@@H]2C[C@@H](O)CN2C(=O)[C@@H](NC(=O)CCCCCCCCCCC(=O)NCC2(C)CCC(c3ccc(Cl)cc3)=C(CN3CCN(c4ccc(C(=O)NS(=O)(=O)c5ccc(N[C@H](CCN6CCOCC6)CSc6ccccc6)c(S(=O)(=O)C(F)(F)F)c5)cc4)CC3)C2)C(C)(C)C)cc1 (some centres undefined)
- IC50 [1]: 96.3 nM
- IC50 [2]: 112 nM

Structure (SMILES): Cc1ncsc1-c1ccc([C@H](C)NC(=O)[C@@H]2C[C@@H](O)CN2C(=O)[C@@H](NC(=O)CCCCCCCCCC(=O)NCC2(C)CCC(c3ccc(Cl)cc3)=C(CN3CCN(c4ccc(C(=O)NS(=O)(=O)c5ccc(N[C@H](CCN6CCOCC6)CSc6ccccc6)c(S(=O)(=O)C(F)(F)F)c5)cc4)CC3)C2)C(C)(C)C)cc1 (some centres undefined)
- IC50 [1]: 29.2 nM
- IC50 [2]: 74.6 nM

Structure (SMILES): Cc1ncsc1-c1ccc([C@H](C)NC(=O)[C@@H]2C[C@@H](O)CN2C(=O)[C@@H](NC(=O)CCCCC(=O)NCC2(C)CCC(c3ccc(Cl)cc3)=C(CN3CCN(c4ccc(C(=O)NS(=O)(=O)c5ccc(N[C@H](CCN6CCOCC6)CSc6ccccc6)c(S(=O)(=O)C(F)(F)F)c5)cc4)CC3)C2)C(C)(C)C)cc1 (some centres undefined)
- IC50 [1]: 304 nM
- IC50 [2]: 340 nM

Structure (SMILES): Cc1ncsc1-c1ccc([C@H](C)NC(=O)[C@@H]2C[C@@H](O)CN2C(=O)[C@@H](NC(=O)CCCCCCCCC(=O)NCC2(C)CCC(c3ccc(Cl)cc3)=C(CN3CCN(c4ccc(C(=O)NS(=O)(=O)c5ccc(N[C@H](CCN6CCOCC6)CSc6ccccc6)c(S(=O)(=O)C(F)(F)F)c5)cc4)CC3)C2)C(C)(C)C)cc1 (some centres undefined)
- IC50 [10]: 2900 nM
- DC50 [12]: 22.6 nM
- DC50 [13]: 31.6 nM
- DC50 [14]: 27.2 nM
- IC50 [1]: 23.3 nM
- IC50 [2]: 32.1 nM
- Activity [5]: Active
- Activity [6]: Active
- IC50 [15]: 481 nM

Structure (SMILES): Cc1ncsc1-c1ccc([C@H](C)NC(=O)[C@@H]2C[C@@H](O)CN2C(=O)[C@@H](NC(=O)CCCCCCC(=O)NCC2(C)CCC(c3ccc(Cl)cc3)=C(CN3CCN(c4ccc(C(=O)NS(=O)(=O)c5ccc(N[C@H](CCN6CCOCC6)CSc6ccccc6)c(S(=O)(=O)C(F)(F)F)c5)cc4)CC3)C2)C(C)(C)C)cc1 (some centres undefined)
- IC50 [1]: 108 nM
- IC50 [2]: 219 nM

Structure (SMILES): Cc1ncsc1-c1ccc([C@H](C)NC(=O)[C@@H]2C[C@@H](O)CN2C(=O)[C@@H](NC(=O)CCCCCCCCC(=O)NC[C@@]2(C)CCC(c3ccc(Cl)cc3)=C(CN3CCN(c4ccc(C(=O)NS(=O)(=O)c5ccc(N[C@H](CCN6CCOCC6)CSc6ccccc6)c(S(=O)(=O)C(F)(F)F)c5)cc4)CC3)C2)C(C)(C)C)cc1
- IC50 [10]: 9850 nM
- DC50 [12]: 75.2 nM
- DC50 [13]: 127 nM
- IC50 [1]: 418 nM
- IC50 [2]: 170 nM
- Ki [16]: 2.75 nM
- Kd [17]: 1.47 nM
- Kd [18]: 0.64 nM
- Kd [19]: 0.55 nM
- Activity [20]: Active
- Activity [21]: Active
- Activity [5]: Active
- Activity [6]: Active
- IC50 [15]: 1040 nM

Structure (SMILES): Cc1ncsc1-c1ccc([C@H](C)NC(=O)[C@@H]2C[C@@H](O)CN2C(=O)[C@@H](NC(=O)CCCCCC(=O)NCC2(C)CCC(c3ccc(Cl)cc3)=C(CN3CCN(c4ccc(C(=O)NS(=O)(=O)c5ccc(N[C@H](CCN6CCOCC6)CSc6ccccc6)c(S(=O)(=O)C(F)(F)F)c5)cc4)CC3)C2)C(C)(C)C)cc1 (some centres undefined)
- IC50 [2]: 307 nM

Structure (SMILES): Cc1ncsc1-c1ccc([C@H](C)NC(=O)[C@@H]2C[C@@H](O)CN2C(=O)[C@@H](NC(=O)CCCCCCCC(=O)NCC2(C)CCC(c3ccc(Cl)cc3)=C(CN3CCN(c4ccc(C(=O)NS(=O)(=O)c5ccc(N[C@H](CCN6CCOCC6)CSc6ccccc6)c(S(=O)(=O)C(F)(F)F)c5)cc4)CC3)C2)C(C)(C)C)cc1 (some centres undefined)
- IC50 [1]: 43.7 nM
- IC50 [2]: 125 nM
